# Screening results deposited in PubChem BioAssay by several laboratories.
# STAT1 blocker – STAT1 signaling inhibitors, primary screen, cell-based, HTS, luciferase reporter; inhibition, % at 5.5 µM; hit rate 0.35% among 200,000; NIH 3T3 STAT1-luciferase reporter, IFN-gamma, luminescence;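 active = inhibition above a set limit, the mean inhibition across all tested compounds plus 3 SD, cut at about 34% in these data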;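 note: 0% = IFN-gamma with DMSO and 100% = IFN-gamma with 300 µM nifuroxazide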
# STAT3 blocker – IL-6 driven STAT3 reporter inhibitors, primary screen, U3A cells, luciferase, luminescence, MLSCN library; inhibition, % at 5.5 µM; IL-6 STAT3-luciferase reporter; host cell line lacks STAT1; AID 862, 2007; hit rate 0.89% among 190,000;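 active = inhibition above the mean inhibition across all screened compounds plus 3 SD, cut at about 44% in these data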;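 note: 0% = DMSO only wells and 100% = 100 µM nifuroxazide control wells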
# STAT1 act – STAT1 signaling activators, primary screen, cell-based, HTS, luciferase reporter; NIH 3T3 STAT1-luciferase reporter, IFN-gamma, luminescence; 100% = IFN-gamma alone, no compound; activation (% of control), % at 5.5 µM; hit rate 2.6% among 200,000; AID 932, 2007;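 active = activation above the screen-wide mean activation plus 3 SD, cut at about 130% in these data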;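 note: raw ratio to IFN-gamma control signal so 100% means no change and 0% no light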
# STAT3 act – IL-6 driven STAT3 reporter potentiators, primary screen, U3A cells, luciferase, luminescence, MLSCN library. IL-6 STAT3-luciferase reporter; 100% = signal with IL-6 EC80 alone. activation (% of control), % at 5.6 µM. hit rate 0.91% among 190,000;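 active = activation above the screen-wide mean of compound activation plus 3 SD, cut at about 130% in these data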;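 note: 0% = background luminescence of wells with medium and substrate only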
#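 Assay system – human STAT1-deficient U3A cells with stable STAT3-luciferase reporter · Also added – IL-6 (33 ng/mL) · Schedule – compound 1 h, then IL-6 6 h at 37 °C · Technique – reporter luminescence signal · Evaluation – % activation versus median of IL-6-stimulated wells · Benchmarks – IL-6-only wells as 100% reference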
# FLuc act counter – FLuc activators, initial screening, artefact control for FLuc-dependent activation tests, biochemical, ATPlite luminescence | Luciferin 4-monooxygenase (Photinus pyralis), P08659 | ATPlite luciferase biochemical, 10 min; 0 = ATP-free wells, 1 = DMSO control | activation factor at 10 µM | 200,000 tested, under 10 active | AID 1027, 2008;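 active = luciferase activation factor, scaled between plate controls, of at least 2 with compound at 10 µM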
# Target sequence (P08659 whole entry, looked up): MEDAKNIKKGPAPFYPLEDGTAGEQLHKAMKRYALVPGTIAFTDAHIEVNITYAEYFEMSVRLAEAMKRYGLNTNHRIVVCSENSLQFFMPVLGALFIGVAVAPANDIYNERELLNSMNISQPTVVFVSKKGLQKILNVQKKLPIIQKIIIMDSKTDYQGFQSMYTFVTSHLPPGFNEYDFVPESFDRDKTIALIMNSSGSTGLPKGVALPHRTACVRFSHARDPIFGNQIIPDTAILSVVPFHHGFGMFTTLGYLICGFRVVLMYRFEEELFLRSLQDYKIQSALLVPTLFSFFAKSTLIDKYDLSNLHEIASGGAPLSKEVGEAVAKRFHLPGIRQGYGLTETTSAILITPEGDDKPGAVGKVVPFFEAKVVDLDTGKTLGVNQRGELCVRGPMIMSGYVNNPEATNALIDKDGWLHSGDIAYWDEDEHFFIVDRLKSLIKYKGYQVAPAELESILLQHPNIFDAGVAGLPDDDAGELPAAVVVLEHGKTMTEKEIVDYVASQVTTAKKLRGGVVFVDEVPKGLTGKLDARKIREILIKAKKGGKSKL
#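 test system = cell-free luciferase reagent | medium = PBS as buffer for the ATP substrate | dosing = test compounds dosed from 2 mM stocks in 100% DMSO | incubation = 10 min at ambient temperature | detection = luminescence measurement of luciferase light output | benchmarks = low control with PBS replacing ATP, high control enzyme plus ATP without compound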
# FLuc inhib CS – firefly luciferase enzyme inhibitors, primary screen, artefact control for luciferase-based inhibitor screens, biochemical, luminescence, ATPLite; inhibition, % at 10 µM; 10 min; hit rate 1.5% among 200,000; AID 1006, 2008;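 active = inhibition above about 50% when tested at 10 µM, limit read from the data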
# * marks the source's active call; other numbers are inactive results; x = not tested or not shown. A selection: hits, their analogues and other compounds. The true share with any hit is near 4.9%.
SMILES,STAT1 blocker,STAT3 blocker,STAT1 act,STAT3 act,FLuc act counter,FLuc inhib CS
Cc1cc(/C=C2/NC(=O)N(c3ccccc3)C2=O)c(C)n1C(C)C,-33,26,129*,80,0.7,26
CCN(CC)S(=O)(=O)c1cccc(-c2nnc(SCCCC(=O)c3ccccc3)o2)c1,10,5,91,99,1,-2
O=C1NC(=S)N/C1=C/C=C/c1ccccc1,-34,14,134*,92,1,4
CCCCCC1(C(=O)OCC)CC(CSC(=N)N)OC1=O (stereo not given),6,13,93,90,1.1,-5
CS(=O)(=O)N(CC(=O)Nc1ccccc1Cl)c1ccc(Cl)cc1,-5,-4,103,106,1,-2
COc1cc(/C=C2\C(=N)N3N=CSC3=NC2=O)cc(Br)c1OC(=O)c1ccco1,3,4,97,100,1.1,-13
Cc1ccc(O)c(-c2cc(C(=O)Nc3ccc(S(=O)(=O)Nc4nc(C)cc(C)n4)cc3)[nH]n2)c1,-7,13,106,91,1.1,-9
Cc1ccc(Nc2nnc(SCC(=O)Nc3cccnc3Cl)s2)cc1C,9,2,91,99,0.4,63*
O=C(O)CCC(=O)Nc1ccccc1C(=O)NCCc1ccccc1,-40,-17,135*,111,1,1
COc1cc(/C=C/[N+](=O)[O-])ccc1OCc1cccc(C(=O)O)c1,90*,93*,17,20,0.6,36
Cn1c(CCc2ccc(N)cc2)nc2ccccc21,-32,18,128,89,0.5,55*
CCn1cc(C(=O)N2CCc3ccccc32)c(=O)c2cc(S(=O)(=O)N(C)C3CCCCC3)ccc21,2,-4,98,107,1.1,-7
Cc1cc(NC(=O)CSc2ncnc3c2cnn3-c2cccc(Cl)c2)no1,-10,2,108,105,1.1,-6
Cc1nn(-c2ccccn2)c2c1-c1nc(N)ncc1CC2,-38,1,134*,100,0.4,61*
CC(=O)c1cccc(NC(=S)NC(=O)c2ccc(C)cc2Cl)c1,-36,-5,131*,107,0.9,9
CCN(CC)S(=O)(=O)c1ccc(N2CCOCC2)c(NC(=O)c2cnccn2)c1,-7,5,106,97,1,-4
CCNc1nc(NCC)n2c(SCC(=O)Nc3ccc(C(F)(F)F)cc3[N+](=O)[O-])nnc2n1,4,2,96,101,1,-1
Cc1csc(NC(=O)c2cc3c(s2)-c2ccccc2OC3)n1,-43,13,139*,94,0.9,6
Nc1ccc2oc(=O)c3ccccc3c2c1,-38,-1,134*,110,1,3
CNC(=O)CSc1nc(SC)ns1,0,-6,98,107,1,-4
CCCCc1ccc(Nc2ncccc2C#N)cc1,-42,2,138*,104,0.8,25
O=c1[nH]c2ccccc2nc1/C=C(\O)c1cccs1,-51,-84,146*,169*,0.6,45
Cc1ccnc(NC(=O)Nc2ccc3c(c2)OCO3)c1,-50,42,146*,67,0.4,58*
COP(=O)(OC)C(Nc1ccc(C)cc1)c1ccc([N+](=O)[O-])cc1 (stereo not given),-4,-14,104,110,1.1,-7
Cc1ccc2c(C)c(C(=O)Nc3cccnc3)oc2c1,-4,10,103,97,0.9,13
SMILES,STAT1 blocker,STAT3 blocker,STAT1 act,STAT3 act,FLuc act counter,FLuc inhib CS
COc1ccc(S(=O)(=O)NCCc2nnc3ccc(SCc4cccnc4)nn23)cc1,10,14,91,92,1,-1
CN(C(=O)c1cccc(Nc2ccc(-c3ccc4c(c3)OCCO4)nn2)c1)C1CCCCC1,-22,11,124,94,0.2,77*
O=C(COc1ccc(Br)cc1Br)NC(=O)NC1CCCC1,-46,-22,142*,119,0.9,8
Cc1cc(C(=O)COC(=O)c2ccc[nH]c2=O)c(C)n1C1CC1,-22,6,120,102,0.4,64*
O=C(Nc1ccc2nc(-c3cccnc3)[nH]c2c1)C12CC3CC(CC(C3)C1)C2,-5,9,104,95,0.7,29
C=CCOC(=O)C1=C[C@@H](c2ccc3c(c2)OCO3)C[C@@H](OCc2ccc(CO)cc2)O1,0,x,102,x,1,2
Cc1ccccc1NC(=O)N1c2ccccc2CC1C (stereo not given),-16,15,113,89,1,0
CCOC(=O)c1sc(=NC(=O)CCSc2ccccc2)n(C)c1C,-38,-5,136*,104,1,2
CCN(CC)C(=O)Nc1ccc(Br)cc1,-10,6,106,97,1,0
COc1ccc(CNC(=O)C/C(C)=N/NC(=O)C23CC4CC(CC(C4)C2)C3)cc1,-2,6,100,97,1.1,-6
Cc1nc(NC(=O)c2ccc(Br)o2)sc1C,-33,14,130*,93,0.6,40
O=C(CN1CCCC1)Nc1ccc([N+](=O)[O-])cc1,-10,7,107,96,1,-2
COc1ccc(NC(=O)/C(C#N)=C/c2ccc(Br)o2)cc1,-6,28,104,81,1,-1
CC(=O)Nc1ccc(NC(=O)C(C)OC(=O)CNS(=O)(=O)c2cccc(Cl)c2)cc1 (stereo not given),2,-5,95,108,1,-3
Cn1c(-c2ccccn2)[n+](C)c2ccccc21,-3,-5,102,105,1,1
NC(=S)N/N=C/c1ccc(-c2ccccc2)o1,-16,17,115,89,1,5
O=C(Nc1ccn(Cc2ccccc2)n1)c1ccc(F)cc1,-45,3,138*,99,0.5,50*
CCCCc1ccc(-c2nc(N)n[nH]2)cc1,-27,6,124,95,0.3,68*
COc1cccc(-c2cc(C(=O)Nc3cccnc3)no2)c1,-35,-1,132*,107,0.4,64*
COC(=O)c1cc(-c2ccc(Cl)cc2Cl)n[nH]1,-26,16,122,95,0.8,16
CCOC(=O)C1(CCCc2ccccc2)CCN(C(=O)CCC2=NNC(=O)CC2)CC1,6,8,93,97,1,-1
c1ccc(-c2csc(Nc3cccnc3)n2)cc1,-41,-54,136*,149*,0.9,8
O=C(CSc1ccccc1)N1CCc2ccccc21,-35,-2,132*,107,0.8,21
COc1nc(C)ccc1-c1noc(-c2ccncc2)n1,-33,-4,131*,107,0.9,11
Clc1ccc(-n2ncc3c(NCCCn4ccnc4)ncnc32)cc1,-26,0,124,100,1,5
O=C(NN1CCCCC1)c1cccc(COc2ccc(Cl)cc2)c1,-34,-17,130*,111,0.9,8
